# TRPC4 act: opens the mouse TRPC4 cation channel; HEK293 TRPC4beta/mu-opioid, Fluo4 calcium fluorescence; stronger effect = higher value; 310,000 compounds, 0.49% hits; AID 2237; B-score at 10 µM;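 active = B-score above 5 SD of library B-scores, and initial fluorescence ratio not above library mean plus 5 SD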;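 also: positive B-score marks a calcium rise read as TRPC4 activation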
# Target sequence (Q9QUQ5 whole entry, looked up): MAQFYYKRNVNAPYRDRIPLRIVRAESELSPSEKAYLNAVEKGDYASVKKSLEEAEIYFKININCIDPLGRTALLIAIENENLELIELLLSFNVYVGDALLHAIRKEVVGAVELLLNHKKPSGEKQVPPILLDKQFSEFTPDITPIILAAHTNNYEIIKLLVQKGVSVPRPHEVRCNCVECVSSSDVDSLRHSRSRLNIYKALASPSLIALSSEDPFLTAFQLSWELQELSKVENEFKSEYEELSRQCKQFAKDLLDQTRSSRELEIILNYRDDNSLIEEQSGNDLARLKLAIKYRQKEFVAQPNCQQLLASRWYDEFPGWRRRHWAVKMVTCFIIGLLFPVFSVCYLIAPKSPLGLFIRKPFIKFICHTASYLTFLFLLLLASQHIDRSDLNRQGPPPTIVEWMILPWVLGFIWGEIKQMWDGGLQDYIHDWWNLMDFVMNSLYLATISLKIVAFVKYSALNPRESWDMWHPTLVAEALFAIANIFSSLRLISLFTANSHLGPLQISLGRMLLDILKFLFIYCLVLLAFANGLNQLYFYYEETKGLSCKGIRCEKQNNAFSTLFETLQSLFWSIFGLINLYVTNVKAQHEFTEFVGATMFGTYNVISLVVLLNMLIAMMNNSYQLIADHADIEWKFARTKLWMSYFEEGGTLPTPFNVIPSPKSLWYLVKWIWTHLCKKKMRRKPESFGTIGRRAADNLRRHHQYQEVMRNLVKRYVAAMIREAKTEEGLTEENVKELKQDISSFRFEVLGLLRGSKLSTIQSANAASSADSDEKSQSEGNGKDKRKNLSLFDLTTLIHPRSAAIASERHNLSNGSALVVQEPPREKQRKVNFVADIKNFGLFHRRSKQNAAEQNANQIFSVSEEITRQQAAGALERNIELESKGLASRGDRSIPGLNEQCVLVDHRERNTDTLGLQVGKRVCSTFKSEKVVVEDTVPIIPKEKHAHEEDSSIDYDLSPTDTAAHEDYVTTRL
#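 Material: HEK293 stable line with TRPC4beta plus mu-opioid receptor; technique: Fluo4 calcium-sensitive dye fluorescence, kinetic, 1 Hz baseline; timing: Fluo4 dye loading 45 min at room temperature, 110 s recording; controls: assay buffer as low control, maximal DAMGO as high control; read-out: integrated baseline-normalised fluorescence ratio, converted to per-well B score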
# TRPC6 act: mouse TRPC6 channel activation; 310,000 compounds, 0.13% hits; Q61143; HEK293-TRPC6 membrane potential dye fluorescence; stronger effect = higher value; B-score at 10 µM;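 active = B-score of the integrated fluorescence ratio above library mean plus 3 SD, and starting fluorescence ratio within library mean plus 5 SD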;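 also: higher score means more depolarization so channel activation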
# Kir21 block: blocks the mouse Kir2.1 inward-rectifier potassium channel. P35561. HEK293-Kir2.1, FluxOR thallium flux fluorescence; stronger effect = lower value. B-score at 10 µM. 310,000 compounds, 0.85% hits;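 active = fluorescence ratio B-score at or below minus 3 SD of library scores, with starting-brightness B-score within 2 SD, cut at about -4.2 in these data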;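 also: channel flux triggered by added potassium and thallium sulfate stimulus; B-score of peak minus minimum fluorescence over baseline after thallium stimulus; more negative B-score means stronger Kir2.1 block with less thallium influx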
# TRPC4 PAM: TRPC4 (mouse) allosteric potentiation; Q9QUQ5; HEK293 TRPC4beta/mu-opioid, DAMGO EC20, Fluo-4 Ca2+ flux; stronger effect = higher value; B-score at 10 µM; 310,000 compounds, 0.42% hits; AID 2227;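 active = B-score of calcium response area above 5 SD of library B-scores, with initial fluorescence ratio within 5 SD of library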;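 also: B-score of integrated fluorescence ratio over time as area under calcium response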
# TRPC6 inhibitor: mouse TRPC6 channel inhibition. Q61143. B-score at 10 µM. 310,000 compounds, 1.1% hits. HEK293-TRPC6, membrane potential dye, ACh-evoked depolarization; stronger effect = lower value. AID 2553;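 active = B-score under library mean minus 3 SD, initial fluorescence not abnormally high, positive integrated signal ratio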;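 also: B-score derived from integrated fluorescence ratio over the kinetic read; more negative B-score means stronger inhibition of depolarization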
# TRPC4 block: TRPC4 (mouse) channel inhibition. HEK293 TRPC4beta/mu-opioid, DAMGO-evoked Fluo4 calcium flux; stronger effect = lower value. B-score at 10 µM. 300,000 compounds, 0.39% hits. AID 2247;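 active = B-score over 3 SD under the library average, no early fluorescence shift, positive overall ratio signal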
#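 Material: HEK293 cells with stable TRPC4beta plus mu-opioid receptor expression; probe or stimulus: DAMGO in two steps, submaximal then maximal; technique: Fluo4 calcium fluorescence by kinetic imaging, 5 s 1 Hz baseline; measure: integrated fluorescence ratio relative to baseline, converted to per-well B score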
# TRPC4 spec 2: second selectivity test of TRPC6 inhibitors: effect on mouse TRPC4; shares compounds with TRPC6 inhibitor; HEK293 TRPC4/MOR, membrane potential dye fluorescence; channel activated by saturating DAMGO dose; inhibition, % at 10 µM; 920 compounds, 42% hits; AID 2776;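 active = compounds whose fluorescence signal differed from control wells by over 3 SD, either direction, in both duplicate plates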
# TRPC4 spec: selectivity of TRPC6 inhibitors: effect on mouse TRPC4; HEK293 TRPC4/mu-opioid, membrane potential fluorescence; 920 compounds, 61% hits; AID 2777; activity change, negative = inhibition, % at 10 µM; shares compounds with TRPC6 inhibitor;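 active = rise or fall in signal beyond 3 SD of buffer-only wells in both replicate plates, either sign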;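 also: integrated kinetic ratio of fluorescence range over baseline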
# HEK293 MPD ctr 2-1: second check of TRPC6 inhibitor effects in parental HEK293 cells | shares compounds with TRPC6 inhibitor | signal change vs control, % at 10 µM | parental HEK293 membrane potential dye fluorescence; maximal acetylcholine challenge after compound addition | 920 compounds, 31% hits | AID 2779;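 active = membrane potential signal moving either way by over 3 SD of the maximum-effect control, in both duplicate plates, meaning non-specific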
# HEK293 MPD ctr-1: counter-screen for TRPC6 inhibitors: effect in parental HEK293 cells; shares compounds with TRPC6 inhibitor; 920 compounds, 60% hits; parental HEK293 membrane potential dye fluorescence; membrane potential signal change, % at 10 µM; AID 2780;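 active = membrane potential signal shifting up or down by more than 3 SD of buffer-only wells, on both duplicate plates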
# HEK293 MPD ctr-2: parental HEK293 nonspecific activity of TRPC6 modulators | AID 488924 | shares compounds with TRPC6 inhibitor | 2,400 compounds, 51% hits | membrane potential dye fluorescence | membrane potential signal change, % at 10 µM;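 active = membrane potential signal moves up or down beyond 5 SD from buffer-only wells, on both duplicate plates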
# HEK293 MPD ctr 2-2: second check of TRPC6 modulator effects in parental HEK293 cells. inhibition, % at 10 µM. 2,400 compounds, 14% hits. membrane potential dye fluorescence; after compound, maximal acetylcholine stimulation. AID 488926. shares compounds with TRPC6 inhibitor;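 active = membrane potential signal drops by more than 5 SD from the mean control signal, in both duplicate plates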;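 also: plate controls were acetylcholine ECmax control wells for no effect and buffer only wells for full effect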
# TRPC4/MOR mod: mouse TRPC4 off-target activity of TRPC6 modulators; shares compounds with TRPC6 inhibitor; HEK293 TRPC4/mu-opioid, membrane potential fluorescence; percent change from control (negative = decrease, positive = increase), % at 10 µM; 2,400 compounds, 69% hits; AID 488927;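 active = membrane potential signal moved up or down beyond 5 SD of buffer control wells, in both duplicate plates, actives on both sides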;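 also: plate controls were assay buffer wells for no effect and DAMGO maximal-effect wells for full effect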
# TRPC4/MOR inh 2: second selectivity test of TRPC6 modulators against mouse TRPC4. shares compounds with TRPC6 inhibitor. HEK293 TRPC4/mu-opioid, membrane potential dye fluorescence; stimulated with maximal-effect DAMGO. inhibition, % at 10 µM. 2,400 compounds, 55% hits. AID 488928;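 active = drop in membrane potential signal beyond 5 SD of the control wells in both duplicate plates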;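 also: TRPC4 counter screen for TRPC6 hits run under conditions tuned for TRPC6 not TRPC4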
# TRPC6 inh conf: mouse TRPC6 inhibitor confirmation; shares compounds with TRPC6 inhibitor; 3,300 compounds, 43% hits; HEK293-TRPC6, membrane potential dye, ACh-evoked depolarization; inhibition, % at 10 µM;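 active = fluorescence ratio falls more than 5 SD below the full-stimulation control mean, in both duplicate runs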;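 also: integrated fluorescence ratio of peak minus minimum over baseline after agonist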
# TRPC6 act confirm: confirmation of mouse TRPC6 activators. HEK293-TRPC6 membrane potential dye fluorescence, FDSS. AID 488961. activation, % at 10 µM. 2,800 compounds, 11% hits. shares compounds with TRPC6 inhibitor;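 active = ratio signal rise beyond 5 SD above unstimulated control wells' mean, seen in both duplicate runs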;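 also: plate controls were buffer EC0 wells for no effect and acetylcholine ECmax response for full effect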
# An asterisk follows results filed as active; i = inactive; . = no result given. Hits are enriched below; roughly 2.9% of the tested compounds scored in any of these assays.
SMILES,TRPC4 act,TRPC6 act,Kir21 block,TRPC4 PAM,TRPC6 inhibitor,TRPC4 block,HEK293 MPD ctr-2,HEK293 MPD ctr 2-2,TRPC4/MOR mod,TRPC4/MOR inh 2,TRPC6 inh conf,TRPC6 act confirm,others
Cc1cc(C(F)(F)F)n2nc(-c3cccs3)cc2n1,i,i,-0.46,i,i,i,.,.,.,.,.,.,
COc1cccc(NC(=O)Nc2ccc3c(c2)CCC3)c1,i,i,-1.1,i,i,i,.,.,.,.,.,.,
CC(C)Oc1ccc(C(=O)Nc2ccc(C(F)(F)F)n(C)c2=O)cc1,i,i,-1.2,i,i,i,.,.,.,.,.,.,
Cc1cc(NCCCN2CCOCC2)n2nc(C)c(-c3ccccc3)c2n1,i,i,-0.66,i,-6.1*,i,-171%*,i,-31%*,38%*,i,i,
COc1ccc(-n2cnnc2SCC(=O)Nc2cc(S(=O)(=O)N3CCCCC3)ccc2C)cc1,i,i,0.11,i,-6.1*,i,i,i,i,i,i,i,
CCN(CC)CCNC(=O)c1ccc(NC(=O)c2ccc(Cl)c(S(=O)(=O)N3CCCCCC3)c2)cc1,i,i,0.01,i,-6*,i,113%*,76%*,12%*,i,42%*,.,
CCN1CCN(c2nc(-c3ccncc3)nc3ccccc23)CC1,i,i,1.5,i,i,i,.,.,.,.,.,.,
CN1C(=O)CS/C1=N\NC(=O)COc1cccc2cccnc12,i,i,2,i,-5.9*,i,-230%*,i,-42%*,i,i,i,
O=C(c1cccc(-n2cccc2)c1)N1CCN(S(=O)(=O)c2c(F)cccc2F)CC1,i,i,-1.2,i,-6.1*,i,i,i,i,i,44%*,.,
CCOC(=O)N1CCN(c2nc(-c3ccc(F)cc3)cs2)CC1,i,i,0.79,i,i,i,.,.,.,.,.,.,
O=C(CSc1nnnn1C1CCCCC1)Nc1ccc2c(c1)OCO2,i,i,0.33,i,-8.7*,i,.,.,.,.,i,i,TRPC4 spec 2=i;TRPC4 spec=i;HEK293 MPD ctr 2-1=i;HEK293 MPD ctr-1=i
O=C(NCc1ccc(Cl)cc1)c1ccc(NC(=O)C2CCCO2)cc1 (stereo unspecified),i,i,-0.01,i,i,i,.,.,.,.,.,.,
Cc1ccc(C)c(NC(=S)N2CCC(NC(=O)C3CCCCC3)CC2)c1,i,i,2.5,i,i,i,.,.,.,.,.,.,
CC(C)NC(=O)COc1coc(CN2CCN(Cc3ccccc3)CC2)cc1=O,i,i,-1.9,i,i,i,.,.,.,.,.,.,
Cc1cc(C)c(OCCCCN(C)C)c(Br)c1,i,i,-2.5,i,i,i,.,.,.,.,.,.,
COCCCNC(=O)C1CCC(CNS(=O)(=O)c2ccc(C)cc2)CC1 (stereo unspecified),i,i,1,i,-6.3*,i,99%*,i,22%*,i,i,i,
CCCCCCC(=O)N1CCC(c2nc3c(nnn3Cc3ccccc3Cl)c(=O)[nH]2)CC1,i,14*,0.04,i,-11*,i,131%*,i,22%*,i,74%*,127%*,
Cc1cc(Cl)ccc1OCc1nnc2n1CCCCC2,i,i,-0.84,i,i,i,.,.,.,.,.,.,
O=C(NC1CCN(Cc2ccccc2)CC1)C1COc2ccccc2O1 (stereo unspecified),i,i,-1.4,i,-5.7*,i,104%*,86%*,12%*,29%*,72%*,.,
Cc1ccc(S(=O)(=O)N2CCC(=O)N(CCOC(=O)Nc3ccc(C)c(C)c3)CC2)cc1,i,i,-0.84,i,-6.9*,i,.,.,.,.,i,.,TRPC4 spec 2=i;TRPC4 spec=i;HEK293 MPD ctr 2-1=i;HEK293 MPD ctr-1=i
Cc1ccc(/C=C2\SC(=S)N(NS(=O)(=O)c3ccc(C)cc3)C2=O)cc1,i,i,0.68,i,i,i,.,.,.,.,.,.,
CCCN1CCN(c2nc(-c3cccs3)nc3ccccc23)CC1,i,i,-0.34,i,-6.1*,i,-64%*,i,-15%*,52%*,i,i,
COc1ccc(/C=N/Nc2ccccn2)cc1OC,i,i,-0.31,i,-5.8*,i,-121%*,i,-22%*,36%*,i,i,
COc1ccccc1N1CCN(C(=O)CSc2nc(C)cc(=O)[nH]2)CC1,i,i,0.81,i,-6.9*,i,.,.,.,.,i,i,TRPC4 spec 2=i;TRPC4 spec=i;HEK293 MPD ctr 2-1=i;HEK293 MPD ctr-1=i
Cn1c(=O)cc2c3c(c(N4CCCCC4)ccc31)C(=O)c1ccccc1-2,i,i,-1,i,-5.1*,i,-182%*,i,-42%*,54%*,39%*,i,
C(=C\c1ccccc1)/CNn1cnnc1,i,i,2,i,i,i,.,.,.,.,.,.,

# Screening data from PubChem BioAssay.
